The source made the active and inactive calls.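 How the source made its calls: active means mean duplicate activation above the buffer control mean plus 5 SD of those controls; inactive means the rest.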

Potassium voltage-gated channel subfamily E member 1 (Homo sapiens) + Potassium voltage-gated channel subfamily KQT member 1 (Homo sapiens), sequence (P51787 whole entry, looked up): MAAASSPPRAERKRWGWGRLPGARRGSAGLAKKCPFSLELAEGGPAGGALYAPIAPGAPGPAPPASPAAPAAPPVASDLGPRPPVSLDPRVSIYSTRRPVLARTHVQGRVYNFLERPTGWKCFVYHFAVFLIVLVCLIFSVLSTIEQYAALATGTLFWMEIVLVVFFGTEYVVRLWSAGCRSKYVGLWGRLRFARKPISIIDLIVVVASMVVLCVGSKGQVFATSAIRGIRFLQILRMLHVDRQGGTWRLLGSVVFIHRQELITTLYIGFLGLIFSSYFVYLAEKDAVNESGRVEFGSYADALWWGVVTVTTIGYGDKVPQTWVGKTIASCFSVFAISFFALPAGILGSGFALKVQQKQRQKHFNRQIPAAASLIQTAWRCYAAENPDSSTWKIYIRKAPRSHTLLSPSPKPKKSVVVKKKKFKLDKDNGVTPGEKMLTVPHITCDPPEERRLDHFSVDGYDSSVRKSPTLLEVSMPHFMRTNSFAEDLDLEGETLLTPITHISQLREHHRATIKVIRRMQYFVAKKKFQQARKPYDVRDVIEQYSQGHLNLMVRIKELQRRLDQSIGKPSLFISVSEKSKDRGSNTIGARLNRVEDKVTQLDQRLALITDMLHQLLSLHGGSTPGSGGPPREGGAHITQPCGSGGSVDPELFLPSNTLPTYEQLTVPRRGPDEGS

In the test the target is Potassium voltage-gated channel subfamily E member 1 (Homo sapiens) + Potassium voltage-gated channel subfamily KQT member 1 (Homo sapiens) (UniProt P15382+P51787). Put plainly: KCNQ1-E1 channel activation – thallium flux, CHO-K1 KCNQ1/E1 cells, selectivity assay for KCNQ1 potentiator project, confirmation (AID 493186).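 On activation: 0% = assay buffer control and 100% = R-L3 activator control.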 The conditions noted are these: FluxOR thallium flux, at 10 µM; active compounds read high. The method, boiled down:
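Test system: CHO-K1 cells with KCNQ1/E1; dosing: one test concentration; signal: FluxOR Tl+ flux fluorescence, kinetic read; incubation: 90-min dye loading then 20-min compound exposure, both at room temperature; read-out basis: percent of R-L3 effect over buffer; replication: duplicate wells per compound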
As for `N#Cc1ccccc1OCCN1C(=O)c2ccccc2C1=O`, the outcome was inactive. Consider `CC1CCCCC1NC(=S)NC(=O)c1sc2ccccc2c1Cl` (stereo not given), for which the result was inactive. Consider `CC(Oc1ccc2ccccc2c1)C(=O)NNC(=S)NC(=O)c1ccco1` (stereo not given), for which the activation was 15.3% (active). Turning to `Cc1cc(C)cc(OCC(=O)NNC(=O)c2cc3ccccc3o2)c1`, the result was inactive. Same read-out and setting: the entry for `Cc1cc(NC(=O)CSCC(=O)OC(C)C(=O)N(C)Cc2ccccc2)no1` (stereo not given) is “inactive”. Same read-out and setting: the entry for `CCn1c(CCNC(=O)c2ccc(Cl)cc2Cl)n[nH]c1=S` is “inactive”; for `Cc1ccc(-n2ncc3c(=O)n(CC(=O)N4CCN(c5ccccc5F)CC4)cnc32)cc1C` it is “inactive”. In the case of `O=C(CC1(O)C(=O)N(Cc2ccccc2)c2ccccc21)c1ccncc1` (stereo not given), the result was inactive.

Regarding `O=C(NC(=S)Nc1nc2c(s1)CCCC2)c1ccccc1`, the result was inactive.

`COc1ccc(CCNC(=O)CCOc2cc(C)ccc2C)cc1OC`: the result was inactive. As to `NC(=Nc1ccc(Cl)cc1)c1ccccc1`, the result was inactive. With `S=C(Nc1ccc(Cl)cc1)c1nc2ccccc2s1`, the activation is 23.8% (active). As for `CCCOc1ccc(C(=O)NNC(=S)NC(=O)c2cc(-c3ccc(Cl)cc3)nc3ccccc23)cc1`, the outcome was inactive. Turning to `COc1ccc(-c2csc(N(CCCN(C)C)C(=O)c3ccccc3F)n2)cc1`, the result was inactive.

As to `CCOC(=O)c1c(N)sc(C(C)=O)c1C`, the outcome was inactive.

As to `CCOC(=O)N1CCC(NC(=O)c2cc(C(=O)NCc3ccc(F)cc3)ccc2CO)CC1`, the outcome was inactive. On to `COc1cc(OC)cc(C(=O)N2CC(=O)Nc3ccccc32)c1`, for which the result was inactive. Regarding `O=C(CSc1nnc(-c2ccccn2)n1-c1ccc(Cl)cc1)Nc1ccc2c(c1)OCO2`, the result was inactive. Turning to `Oc1c(/C=N/c2ccccn2)sc2ccccc12`, the result was inactive.

`S=c1nc[nH]c2c1sc1nc(N3CCOCC3)c3c(c12)CCCC3`: the result was inactive. Consider `CCn1c(SCC(=O)Nc2ccccc2F)nnc1-c1cnccn1`, for which the outcome was inactive. Take `CC(C)(C)NCC(O)CON=C1c2ccccc2-c2ccccc21` (stereo not given): the activation is 15.2% (active). Regarding `O=C(NNC(=O)c1cc(-c2ccccc2)nn1-c1ccccc1)c1ccccc1`, the outcome was inactive. For `CCN(CC)S(=O)(=O)c1ccc(NC(=O)c2cccnc2Cl)c(NC(=O)c2cccnc2Cl)c1`, the outcome was inactive. On to `O=C(O)c1cc2cc(F)ccc2[nH]1`, for which the outcome was inactive.

As for `COC1(c2ccccc2)NC(=S)NN=C1c1ccccc1` (stereo not given), the outcome was inactive.

For the molecule `O=C(N/C(=C\c1ccc([N+](=O)[O-])cc1)C(=O)N1CCCCC1)c1ccco1`, the outcome was inactive.

In the case of `COc1ccc(NC(=O)CN2CCN(C3c4ccccc4-c4ccccc43)CC2)cc1`, the result was inactive.

Consider `CC(c1nccs1)N(C)C(=O)CCc1nnc(Cc2c[nH]c3ccccc23)o1` (stereo not given), for which the outcome was inactive. Consider `CCN1CCN(C(c2ccccn2)c2c(NC(=O)c3ccccc3)sc(C)c2C)CC1` (stereo not given), for which the result was inactive. Consider `CCN(C(=O)c1cc2c(=O)[nH]c3ccc(C)cc3c2s1)c1ccccc1F`, for which the result was inactive. `COc1cccc(-c2nc(=S)c3c(o2)CCCC3)c1`: the outcome was inactive.

Take `N=c1sccn1CC(=O)Nc1ccc(S(=O)(=O)N2CCOCC2)cc1`: the result was inactive.

Take `O=C(CCN1Cc2ccccc2C1)c1ccc2c(c1)OCCO2`: the result was inactive. Turning to `Cc1ccc(C)c(Cn2c(O)c(N=NC(=S)Nc3ccccc3F)c3ccccc32)c1`, the outcome was inactive. With `Cc1onc(-c2ccccc2)c1C(=O)NC(=S)NNC(=O)c1ccccc1O`, the outcome was inactive. On the same count and under the same terms, the entry for `Cc1cc(/C=N/n2cnnc2)c(C)n1-c1cc(Cl)ccc1Cl` is “inactive”; for `O=C(NCC(c1cccs1)N1CCOCC1)C1CCN(S(=O)(=O)c2cccc(C(F)(F)F)c2)CC1` (stereo not given) it is “inactive”; for `COc1ccc(OC)c(NC(=S)NC(=O)c2ccc(Br)o2)c1` it is “inactive”.

For `CN(C(=O)c1ccc2c(c1)OCO2)C1CCCCC1`, the result was inactive.

For the origin of these results see PubChem BioAssay.
